# Not all results are given here.
# HKDC1 activator – HKDC1 (human) hexokinase activation; Q2TB90; recombinant HKDC1, G6PDH/diaphorase resazurin fluorescence; stronger effect = lower value; activity change, negative = activation, % at 20 µM; hit rate 0.056% among 340,000;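 active = activation of 40% or more at 20 µM, a change of -40% or lower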
#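 System: in-house human HKDC1 enzyme, G6PDH and diaphorase coupling enzymes; Quantity: 5 µg/mL HKDC1 final; Buffer or medium: Tris/MgCl2 buffer, pH 8.0; Dosing: single compound dose of 20 µM, 1% DMSO final; Times: 90 min reaction at room temperature, dark; Detection: coupled resazurin-to-resorufin fluorescence, Ex 525/Em 613 nm.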
# Numbers without * were called inactive.
SMILES,HKDC1 activator
O/C=c1\ccc2cccc3nc(C(F)(F)F)nc1c23,40.4
Cc1ccc(S(=O)(=O)N(C(=O)c2ccncc2)c2ccc(OC(=O)c3ccncc3)c3ccccc23)c(C)c1,38.2
Cc1cc(C)nc(/N=c2/ssnc2Cl)c1,-136.6*
O=C(CCl)N1c2ccccc2Sc2c1ccc1ccccc21,44.2
CCN(CC)CCNc1cc(C)nc2c1C(=O)C(=O)C=C2N1CCCCC1,45.2
CCOC(=O)c1ccc(N=C2C(=S)N(c3ccc(C(=O)OCC)cc3)C(=N)N2/N=C/c2ccccc2)cc1,-136.4*
O=C(O)c1cccc2cccc(-c3c4ccc(=O)c(O)c-4oc4c(O)c(O)ccc34)c12,69.5
N=C1/C(=C\c2ccc(-c3ccc(C(=O)O)cc3)o2)C(=O)N=C2SC=C(c3ccccc3)N12,39.8
COc1ccc2[nH]c(=O)c(CN(C3CCCCC3)C(c3nnnn3Cc3ccco3)C(C)C)cc2c1 (configuration not stated),36.9
CN(c1ccc(C(=O)N2CCN(Cc3ccccc3)CC2)cc1)S(=O)(=O)c1ccccc1,-75.7*
CC(=NNC(=O)c1ccncc1)c1ccc(O)cc1O,-40.2*
Cc1cc2cc(CN(Cc3cccs3)S(=O)(=O)c3ccc4c(c3)OCCO4)c(=O)[nH]c2cc1C,-47.0*
COc1cc(OC)cc(C(=O)NC(=S)NNC(=O)c2cnccn2)c1,-41.6*
CC(C)Nc1nnc(SCC(=O)Nc2ccc3c(c2)C(=O)c2ccccc2C3=O)s1,43.1
COc1ccc([C@@H]2C[C@H](c3ccccc3)Oc3cc(OC)c(OC)c(OC)c32)cc1,36.7
O=C1C(=O)c2c(C(=O)c3ccccc3)coc2-c2ccccc21,50.8
O=C(O)c1ccc2ncsc2c1,40.7
COC1=C(OC)C(=O)C(Sc2ccc3ccccc3c2)=CC1=O,71.2
O=C(CNC(=O)c1ccncc1)N/N=C/c1ccc(O)cc1O,-40.6*
CCOc1ccccc1Nc1nnc(SCc2nnc(-c3cc(OC)c(OC)c(OC)c3)o2)s1,48.2
O=C(NCCc1ccccc1)C(c1cccs1)N(C(=O)CCl)c1ccc(Cl)cc1 (configuration not stated),37.0
O=C(O)c1ccc(-c2ccc(/C=c3/sc4nc5ccccc5n4c3=O)o2)cc1Cl,45.0
O=S(=O)(NC1c2cccc3cccc(c23)C1N1CCNCC1)c1ccccc1 (configuration not stated),-55.8*
CCCC(=O)NC1=C(Cl)C(=O)c2ccccc2C1=O,59.9
Cc1cccc(NC2=C/C(=N/S(=O)(=O)c3cccs3)c3ccccc3C2=O)c1,53.1
SMILES,HKDC1 activator
Cc1cc(SCC(=O)N/N=C/c2ccc(O)c(O)c2O)c(C)cc1Br,44.5
Oc1ccc(/C=N/NC(=S)Nc2cccnc2)c(O)c1,-40.3*
COc1cc(/C=C2\SC(c3ccc(C)cc3)=NC2=O)cc(OC)c1O,47.5
CC(C)(C)c1nnc(N/N=C/c2cc(Br)ccc2O)n(N)c1=O,-43.2*
N#CC(C#N)=c1ccc2c(c1)N1C3=C(CCCC3)CC3CCCCC31N=2 (configuration not stated),38.8
O=C(N/N=C/c1ccccc1OC(=O)c1ccc2c(c1)OCO2)c1ccccc1,-48.1*
Cc1cc(C)c(S(=O)(=O)Nc2cc(SCC(=O)O)c(O)c3ccccc23)cc1C,54.1
CC(C)(C)n1[nH]c2c3c(ccc2c1=O)C(=O)c1ccccc1C3=O,42.4
O=C(CSc1n[nH]c(-c2cccnc2)n1)Nc1ccc([N+](=O)[O-])cc1Br,45.6
Cc1ccccc1S(=O)(=O)c1c(C)cc(C)n(CC(C)C)c1=O,71.5
CC(=O)NC1C(=O)N(CCN2CCOCC2)c2ccc(C)cc21 (configuration not stated),85.7
COc1cc(N=c2ssnc2Cl)c(OC)cc1Cl,-45.7*
O=C(/C=C/c1cccc(Cl)c1)c1ccc([N+](=O)[O-])o1,60.5
Cc1cc(C2=NNC(=Nc3ccc(S(=O)(=O)N4CCOCC4)cc3)SC2)c(C)n1C,-72.5*
COc1ccc2cc(/C=N/NC(=O)c3c(Cl)cnn3C)c(Cl)nc2c1,-74.9*
O=C1C=CC(=O)c2c(O)c(CO)c(CO)c(O)c21,48.5
O=S(=O)(O)c1ccc(O)c2cc(Nc3ccccc3)ccc12,64.6
Cc1cc2cc(CCNC(=O)c3ccc(S(=O)(=O)N4CCCC4)cc3)c(=O)[nH]c2cc1C,41.4
COCc1cc(C2C(C(=O)c3ccco3)=C(O)C(=O)N2CCOCCO)ccc1O (configuration not stated),35.4
Cc1c(C(=O)Oc2ccc(-c3cnc4ccccc4n3)cc2)cccc1[N+](=O)[O-],-89.0*
COc1cc(-c2ccc(Nc3ccccc3C(=O)O)c(OC)c2)ccc1Nc1ccccc1C(=O)O,42.3
O=C(O)c1ccc(NC2=C/C(=N/S(=O)(=O)c3ccccc3)c3ccccc3C2=O)cc1,71.9
O=C1C(F)=CC(COC(c2ccccc2)(c2ccccc2)c2ccccc2)OC1n1cc(F)c(=O)[nH]c1=O (configuration not stated),39.9
Cc1ccc(SSc2cc(C)ccc2N)c(N)c1,-44.3*
COc1ccc(N2CCN(C(=O)CSc3nnc4c(C)cc5c(C)cc(C)cc5n34)CC2)cc1,42.9
SMILES,HKDC1 activator
N#C/C(C(N)=O)=c1/ccc2c(c1)N1C3=C(CCCC3)CC3CCCCC31N=2 (configuration not stated),51.5
Cc1cc(C)c(S(=O)(=O)/N=C2\C=C(Nc3ccc(C(=O)O)cc3)C(=O)c3ccccc32)c(C)c1,40.7
CCCN(CCC)C(=S)NC(=O)c1ccc(-c2ccccc2)cc1,-47.6*
Fc1ccc(N2C(=S)SC(=Nc3ccccc3)C2=Nc2ccccc2)cc1,-49.6*
O=C1CSC(=S)N1N=Cc1ccccc1O,-42.0*
CCCc1nc2oc3c(NCC4CCCO4)ncnc3c2c2c1COC(C)(C)C2 (configuration not stated),35.4
COc1ccc(-c2nc3c(C(=O)NCCN(C)C)cccc3c3ccccc23)cc1,39.5
CCc1ccc(S(=O)(=O)/N=C2\C=C(Nc3cccc(C(=O)O)c3)C(=O)c3ccccc32)cc1,52.7
Cc1cc(C)c(S(=O)(=O)/N=C2/C=C(SCC(=O)O)C(=O)c3ccccc32)cc1C,51.1
CCc1c(C)c(C#N)c2nc3ccccc3n2c1NC,-65.6*
NC(CSC(c1ccccc1)(c1ccccc1)c1cccc2ccccc12)C(=O)O (configuration not stated),35.4
Cn1c2ccccc2c(=O)c2c(=O)n(-c3ccccc3)c(C3CCCCC3)nc21,43.3
Cc1ccc(N=c2ssnc2Cl)cc1,-50.8*
CC1=NNC(=O)/C1=C\c1cn(-c2ccccc2)nc1-c1ccc(Cl)cc1,37.2
CC1=NOC(=O)/C1=C\c1ccc(-c2ccc(Cl)cc2Cl)o1,53.7
CN(C)c1ncc(C2=C(Cl)C(=O)C(N3CCCC3)=C(Cl)C2=O)s1,35.1
Oc1ccc(-c2cnns2)c(O)c1,45.4
CC(=NNc1nc2ccccc2o1)c1cc2ccccc2cn1,-47.7*
CCN(CC)c1ccc(C(=C2C=CC(=[N+](CC)CC)C=C2)c2ccc(N(CC)CC)cc2)cc1,53.7
COc1ccccc1Nc1ccc2c(O)cc(S(=O)(=O)O)cc2c1,38.0
Cc1ccc(S(=O)(=O)N(C(=O)c2ccco2)c2cc3sc(=O)oc3c3ccccc23)cc1,36.9
COc1cccc2cc(C(=O)Nc3ccc(F)cc3)c(=Nc3ccc(C(=O)O)cc3)oc12,77.0
N#C/C(=C(/O)CCl)c1nc2c(s1)CCc1ccccc1-2,43.5
Cc1cc(C)c2c(=O)[nH]cnc2n1,64.4
